Results published in ChEMBL document CHEMBL4152290, “1H-Benzo[d]imidazoles and 3,4-dihydroquinazolin-4-ones: Design, synthesis and antitubercular activity” (Eur J Med Chem, 2018).

Columns and labels:
[1] = Cytotoxicity against human HepG2 cells assessed as cell viability at 10 ug/ml after 72 hrs by MTT assay (reference value: 100%); format: cell-based; details: read-out: Activity
In short: (§1)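 Cells were grown in DMEM with 10% heat-inactivated FBS and penicillin-streptomycin, seeded at 2×10^3/well (HepG2, HaCat) or 1×10^3/well (Vero), then left 24 h. Compound was applied at 10 µg/mL final (2% DMSO) for 72 h at 37 °C, 5% CO2. MTT 1 mg/mL was added for 3 h, formazan dissolved in DMSO, and A595 read. Viability is expressed relative to 2% DMSO wells; mean ± SEM, triplicates, three independent experiments.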

[2] = Cytotoxicity against human HaCaT cells assessed as cell viability at 10 ug/ml after 72 hrs by MTT assay (reference value: 100%); format: cell-based; details: read-out: Activity; in short: as §1
[3] = Cytotoxicity against human HaCaT cells assessed as cell viability at 10 ug/ml after 72 hrs by neutral red uptake assay (reference value: 100%); format: cell-based; details: read-out: Activity
In short: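 Seeding was 2×10^3/well for HepG2 and HaCat and 1×10^3/well for Vero. After 24 h, cells received 10 µg/mL final (2% DMSO) for 72 h at 37 °C, 5% CO2. They were washed with PBS, given neutral red 25 µg/mL in serum-free medium for 3 h, washed, and extracted 30 min with acetic acid/EtOH/water 1:50:49. A540 was read. Viability is relative to 2% DMSO controls; mean ± SEM, three experiments in triplicate.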

[4] = Selectivity index, ratio of cytotoxic concentration for African green monkey Vero cells by neutral red uptake assay to MIC for Mycobacterium tuberculosis H37Rv ATCC 27294; format: toxicity; details: read-out: Selectivity Index
[5] = Stability of the compound in PBS containing 10% DMSO at 37 degC measured after 24 hrs by HPLC analysis; format: physicochemical; details: for remaining at 24 h: PBS containing 10% DMSO, read-out: Stability
[6] = Stability of the compound in PBS containing 10% DMSO at 37 degC measured after 48 hrs by HPLC analysis; format: physicochemical; details: read-out: Stability
Danio rerio [7] = species on record: Danio rerio; assay: Cardiotoxicity in Zebrafish AB embryos assessed as heart beat rate at 15 uM measured at 2 days post fertilization by stereomicroscopic method (reference value: 128.7 to 146.3 bpm); format: organism-based; details: in vivo, 48 h
Danio rerio [8] = species on record: Danio rerio; assay: Cardiotoxicity in Zebrafish AB embryos assessed as heart beat rate at 3 uM measured at 5 days post fertilization by stereomicroscopic method (reference value: 148.1 to 158.2 bpm); format: organism-based; details: in vivo, 120 h
Danio rerio [9] = species on record: Danio rerio; assay: Toxicity in Zebrafish AB embryos assessed as morphological alteration by measuring effect on ocular distance at 3 to 20 uM measured at 2 to 5 days post fertilization by stereomicroscopic method; format: organism-based; details: in vivo
In short: (§2)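 AB embryos are treated from 2 hpf to 5 dpf at 3.0, 15.0 and 20.0 µM in fish water with 1% DMSO, at 28 °C. Controls are fish water and 1% DMSO. Larvae are photographed under a stereomicroscope (3×) at 2 and 5 dpf, n = 30. Body length (µm), ocular distance (µm) and eye surface area (µm²) are measured from the images.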

Danio rerio [10] = species on record: Danio rerio; assay: Toxicity in Zebrafish AB embryos assessed as morphological alteration by measuring effect on surface area of eyes at 3 to 20 uM measured at 2 to 5 days post fertilization by stereomicroscopic method; format: organism-based; details: in vivo; in short: as §2
Danio rerio [11] = species on record: Danio rerio; assay: Toxicity in Zebrafish AB embryos assessed as morphological alteration by measuring effect on body length of larvae at 20 uM measured at 2 to 5 days post fertilization by stereomicroscopic method; format: organism-based; details: in vivo; in short: as §2

Row | Structure (SMILES) | viability at 72 h, 10 ug/ml [1] [%] | viability at 72 h, 10 ug/ml [2] [%] | viability at 72 h, 10 ug/ml [3] [%] | selectivity ratio [4] | remaining at 24 h [5] [%] | remaining at 48 h [6] [%] | Activity (Danio rerio [7]) [bpm] | Activity (Danio rerio [8]) [bpm] | Activity (Danio rerio [9]) | Activity (Danio rerio [10]) | Activity (Danio rerio [11]) | Stability ([5]; buffer, 24 h) [%]
1 | O=C(CSc1nc2ccccc2c(=O)[nH]1)NCC1CCCCC1 | 79 | 98 | 88 | ≤ 32 | 104 | 105 | 143.2 | 157.8 | Non-Toxic | Non-Toxic |  | 
2 | CC1CCC(NC(=O)CSc2nc3ccccc3c(=O)[nH]2)CC1 (stereo unspecified) | 89 | 95 | 94 | ≤ 32 | 43 | 48 | 127.2 | 147.7 | Non-Toxic | Non-Toxic |  | 
3 | C[C@H]1CC[C@H](NC(=O)CSc2nc3ccccc3c(=O)[nH]2)CC1 | 83 | 97 | 97 | ≤ 32 | 51 | 50 | 134 | 149.2 | Non-Toxic | Non-Toxic | Toxic | 
4 | CC1CCCC(NC(=O)CSc2nc3ccccc3c(=O)[nH]2)C1 (stereo unspecified) | 89 | 94 | 88 | ≤ 32 | 97 | 98 | 151.7 | 157.2 | Non-Toxic | Non-Toxic |  | 
5 | O=C(CSc1nc2ccccc2c(=O)[nH]1)NC1CCCCCC1 | 99 | 100 | 88 | ≤ 32 | 66 | 71 | 136.5 | 160.1 | Non-Toxic | Non-Toxic |  | 
6 | CC1CCCCC1NC(=O)CSc1nc2ccccc2c(=O)[nH]1 (stereo unspecified) | 94 | 100 | 99 | ≤ 32 | 81 | 80 | 151.7 | 162.6 | Non-Toxic | Non-Toxic |  | 
7 | O=C(CSc1nc2ccccc2c(=O)[nH]1)NC1CCCCC1 | 86 | 100 | 97 | ≤ 32 |  | 111 | 155 | 162.8 | Non-Toxic | Non-Toxic |  | 127
